Test results published in publication PMC13334530 (Nature neuroscience, 2026).

Legend:
[1] = system: Tau phosphorylation at S202/T205; test: Immunocytochemistry for phosphorylated Tau in primary neurons; format: cell-based, mouse; settings: primary hTau-KI hippocampal neurons, 12 hours
primary mouse neurons = test: Intracellular metabolite extraction from treated neurons; format: in vitro ADME; settings: DIV14 cortical neurons, extracted intracellular metabolites, 1 pg limit of detection
sarkosyl-insoluble Tau [2] = test: Sarkosyl fractionation of primary neurons, Tau immunoblot; format: cell-based, mouse; settings: 12 hours; for Tau aggregation (sarkosyl-insoluble Tau) in primary neurons: Epoxomicin, MG132, iBEp 1 μM, Leupeptin 20 μM every two hours; for sarkosyl-insoluble Tau in primary WT mouse neurons: iBEp 1 μM, IgG-Epox […]
[3] = system: Tau phosphorylation at S202/T205; test: Immunohistochemistry; format: in vivo, mouse; settings: stereotactic injection, 72 hours, versus contralateral control
[4] = system: ubiquitin-proteasome reporter GFPu in primary hippocampal neurons; test: GFPu degradation assay; format: cell-based, mouse; settings: DIV14 primary neurons, 1 μM, 12-hour incubation
Method in brief: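 Primary hippocampal neurons on coverslips co-transfected at DIV7 or DIV8 with Ub-G76V-GFP (0.5 μg/coverslip) and mCherry (0.1 μg/coverslip) using lipofectamine 2000, 4 h at 37 °C. At DIV14, 1 μM test compound for 12 h, then fixed and processed for immunocytochemistry. GFP+ cells counted per 100 cells; n=6 regions imaged per replicate, N=3 biological replicates.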

[5] = system: β-sheet containing aggregates; test: Thioflavin S staining after stereotactic hippocampal injection; format: in vivo, mouse; settings: hTau-KI mice, 72 hours, relative to contralateral controls
[6] = In vivo hippocampal injection dose-ranging; parameters: species or system mouse
[7] = target: catalytic proteasome subunits (Mus musculus, UniProt O55234+P70195+Q60692); format: binding; settings: for targets bound (streptavidin enrichment / biotin pull-down, LC/MS): primary mouse neurons and mouse brain, Table S1
Tau phosphorylation = test: Quantitative phosphoproteomics of treated primary neurons; format: cell-based; settings: primary mouse neurons; sites correspond to human S202, T205, T217, S404
[8] = system: intracellular ubiquitin conjugates and p62; test: Immunoblots of ubiquitin conjugates and p62 in primary neurons; format: cell-based, mouse; settings: primary WT neurons, immunoblot
[9] = system: Tau paired helical filaments; test: Electron microscopy of sarkosyl-insoluble fractions of injected hippocampi; format: in vivo, mouse; settings: hTau-KI mice, 72 hours after injection
sarkosyl-insoluble Tau [10] = test: Sarkosyl fractionation of hippocampi after stereotactic injection; format: in vivo, mouse
Proteasome subunit β5 = Proteasome subunit β5 (Homo sapiens, UniProt P28074); test: Proteasome subunit β5 activity assay; format: biochemical
[11] = system: neuroproteasome activity and sarkosyl-insoluble Tau; format: cell-based, mouse; settings: primary WT neurons treated with RAP and a dose curve of iBEp
[12] = system: surface Lrp1, GluR1 and neuroproteasomes; test: Surface biotinylation of primary neurons treated with RAP; format: cell-based; settings: primary mouse neurons
Method in brief: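 Neurons were washed in cold PBSCM pH 8.0 and labelled with 0.5 mg/mL Sulfo-NHS-LC-Biotin in PBSCM, 4°C for 10 min. Labelling quenched with 50 mM glycine, two 10-min incubations at 4°C.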

CC[C@H](C)[C@H](NC(=O)[C@H]([C@@H](C)CC)N(C)C(C)=O)C(=O)N[C@H](C(=O)N[C@@H](CC(C)C)C(=O)[C@@]1(C)CO1)[C@@H](C)O [Epoxomicin, reference compound]
Tau phosphorylation at S202/T205 in primary neurons [1]: No Tau S202/T205 phosphorylation was detectable | permeability into primary mouse neurons by LC/MS-based metabolite profiling (primary mouse neurons): peak in Epox treated cells corresponds to Epoxomicin | Tau aggregation (sarkosyl-insoluble Tau) in primary neurons (sarkosyl-insoluble Tau [2]): does not | Tau phosphorylation at S202/T205 (AT8) in hippocampi of hTau-KI mice [3]: No Tau S202/T205 phosphorylation was detectable

Biotin-PEG24-Epoxomicin [iBEp]
Tau phosphorylation at S202/T205 in primary neurons [1]: significantly elevated | accumulation of the ubiquitin-proteasome reporter GFPu [4]: did not cause accumulation | ThioS staining in CA1 region of hippocampi [5]: strong increase | adverse physiological effects at selected concentration ([6]; 6.4 μM): without causing observable adverse physiological effects | inhibition of membrane-fraction proteasomes in vivo ([6]; 6.4 μM): detectable inhibition of membrane-fraction proteasomes | concentration inducing seizure activity ([6]; 2 μL, mice): exceeding 12 μM | targets bound (streptavidin enrichment / biotin pull-down, LC/MS) [7]: selectively targets catalytic proteasome subunits | bands differentially labeled versus DMSO (streptavidin blot) ([7]; primary neurons treated 12 hours): only three bands differentially labeled | Tau phosphorylation sites with time-dependent increase, of identified sites (Tau phosphorylation): 4 of 26 | increase of total intracellular ubiquitin conjugates or p62 levels [8]: lack of both markers | filaments in sarkosyl-insoluble fractions by negative stain EM [9]: Twisted filaments which resembled paired helical filaments (PHFs) were readily apparent | sarkosyl-insoluble Tau in hippocampi from hTau-KI mice (sarkosyl-insoluble Tau [10]; 2 μL of 6.4 μM into CA1, 72 hours, contralateral IIT-PEG24-Biotin, N=6): significant increase | sarkosyl-insoluble Tau signal in hippocampi from Tau-KO mice (sarkosyl-insoluble Tau [10]; stereotactic injection, contralateral DMSO, N=3): no detectable signal | Tau aggregation (sarkosyl-insoluble Tau) in primary neurons (sarkosyl-insoluble Tau [2]): induces Tau aggregation | sarkosyl-insoluble Tau in primary WT mouse neurons (sarkosyl-insoluble Tau [2]; immunoblot): significant increase | Tau phosphorylation at S202/T205 (AT8) in hippocampi of hTau-KI mice [3]: significantly elevated

Biotin-PEG24-IleIleThr
sarkosyl-insoluble Tau in primary WT mouse neurons (sarkosyl-insoluble Tau [2]; immunoblot): No such signal

Sulfo-MG132 [SulfoMG]
targets bound (streptavidin enrichment / biotin pull-down, LC/MS) [7]: the catalytic proteasome subunits as well as some off-targets of MG132 | sarkosyl-insoluble hTau in primary hTau-KI neurons (sarkosyl-insoluble Tau [2]; 1 μM, immunoblot): induces similar partitioning of hTau into the sarkosyl-insoluble fraction as iBEp | Tau aggregation (sarkosyl-insoluble Tau) in primary neurons (sarkosyl-insoluble Tau [2]): induces Tau aggregation | activity as proteasome inhibitor (Proteasome subunit β5; dose curve, Suc-LLVY-AMC (Extended Data Fig. 3g)): active | potency relative to MG132 (Proteasome subunit β5; proteasome, calpain and cathepsin L activity assays (Extended Data Fig. 3g,h)): less potent than MG132

B1: RAP: pan-ApoE receptor antagonist, Receptor-associated protein (protein, UniProt P30533 35-357, looked up)
Alpha-2-macroglobulin …: YSREKNQPKPSPKRESGEEFRMEKLNQLWEKAQRLHLPPVRLAELHADLKIQERDELAWKKLKLDGLDEDGEKEARLIRNLNVILAKYGLDGKKDARQVTSNSLSGTQEDGLDDPRLEKLWHKAKTSGKFSGEELDKLWREFLHHKEKVHEYNVLLETLSRTEEIHENVISPSDLSDIKGSVLHSRHTELKEKLRSINQGLDRLRRVSHQGYSTEAEFEEPRVIDLWDLAQSANLTDKELEAFREELKHFEAKIEKHNHYQKQLEIAHEKLRHAESVGDGERVSRSREKHALLEGRTKELGYTVKKHLQDLSGRISRARHNEL
susceptibility of neurons to Tau aggregation [11]: renders neurons more susceptible to Tau aggregation | surface GluR1 [12]: without modifying | surface abundance of neuroproteasomes [12]: reduced | surface localization of Lrp1 [12]: rapidly decreased
